Bioassay records: PubChem, several laboratories
STEP inh = blocks human striatal-enriched tyrosine phosphatase. P54829. recombinant STEP, OMFP fluorogenic substrate, fluorescence. inhibition, % at 20 µM. actives 0.25% (n = 360,000). AID 588621;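 active means inhibition at 20 µM, scaled per plate between control wells, above about 37%, limit read from the data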;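 further: 0% = DMSO with enzyme and substrate and 100% = substrate only without enzyme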
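Material: STEP (striatal-enriched tyrosine phosphatase) enzyme, cell-free | Medium: 50 mM Bis-Tris pH 6.0 with 2.5 mM DTT and 0.005% Tween 20 | Read-out: Percent inhibition scaled to no-enzyme and uninhibited-enzyme controls, plate-pattern corrected | Signal: Fluorescence read at 480 nm ex / 540 nm em | Times: 20 min reaction, room temperature, in the dark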
PP1 inh = counter-screen for PP5 inhibitors: inhibitors of human PP1-alpha. inhibition, % at 6.7 µM. P62136. purified PP1alpha, OMFP fluorescence. actives 0.9% (n = 320,000). AID 2235;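 active means inhibition above the mean inhibition of all tested compounds plus 3 SD, computed separately for each screening campaign, cut at about 15% in these data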
Scp-1 inhibitor = blocks human Scp-1 phosphatase activity. Recombinant Scp1, phosphopeptide, malachite green phosphate absorbance. inhibition, % at 20 µM. actives 0.88% (n = 340,000);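 active means inhibition above about 50% at 20 µM, limit read from the data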;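 further: plate controls were DMSO wells with enzyme for no effect and wells lacking enzyme for full effect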
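Assay system: SCP-1 catalytic fragment, aa 76-261 | Buffer or medium: Tris acetate buffer pH 5.5 with MgCl2 and Tween-20 | Compound: One concentration, 20 µM, with 1.0% DMSO | Also added: Phospho 17-mer peptide substrate | Signal: Absorbance at 630 nm | Incubation: 45 min enzyme reaction at room temperature | Measure: % inhibition of SCP-1 phosphate liberation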
PP5 primary = inhibitors of human protein phosphatase 5 (PP5); P53041; purified PP5c, OMFP substrate fluorescence; inhibition, % at 6.7 µM; actives 0.18% (n = 320,000); AID 1987;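 active means inhibition above the campaign's mean inhibition across all tested compounds plus 3 SD, cut at about 9.5% in these data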;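 further: 0% = DMSO only and 100% = 100 µM cantharidin control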
Target sequence (P53041 whole entry, looked up): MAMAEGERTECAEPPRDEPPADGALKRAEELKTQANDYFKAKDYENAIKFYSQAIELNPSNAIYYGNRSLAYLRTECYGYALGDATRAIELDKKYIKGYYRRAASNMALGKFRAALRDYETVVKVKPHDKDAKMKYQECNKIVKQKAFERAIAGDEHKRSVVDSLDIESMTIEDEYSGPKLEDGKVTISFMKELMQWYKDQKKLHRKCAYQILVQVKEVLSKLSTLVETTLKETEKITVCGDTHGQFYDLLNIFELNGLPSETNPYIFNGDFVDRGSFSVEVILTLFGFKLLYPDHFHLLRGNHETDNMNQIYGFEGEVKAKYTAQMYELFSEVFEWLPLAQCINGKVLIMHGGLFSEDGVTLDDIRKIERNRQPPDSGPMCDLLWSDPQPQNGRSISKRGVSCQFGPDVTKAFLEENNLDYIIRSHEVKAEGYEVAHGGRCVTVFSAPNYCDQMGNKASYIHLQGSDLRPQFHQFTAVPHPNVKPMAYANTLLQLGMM
LMPTP inh = LMPTP (human) inhibition. AID 651560. actives 0.22% (n = 360,000). inhibition, % at 20 µM. recombinant LMPTP-A, OMFP fluorogenic substrate, fluorescence intensity;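 active means compounds that cut the enzyme signal by at least half of the control window in the single-dose screen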;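 further: plate controls were DMSO wells with enzyme plus substrate for no effect and substrate without enzyme for full effect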
Target sequence (P24666 whole entry, looked up): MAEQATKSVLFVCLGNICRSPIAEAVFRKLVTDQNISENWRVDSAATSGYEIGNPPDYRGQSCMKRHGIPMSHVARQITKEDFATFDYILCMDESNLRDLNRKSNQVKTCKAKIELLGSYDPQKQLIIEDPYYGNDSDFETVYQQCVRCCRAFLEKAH
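Assay system: LMPTP-A phosphatase enzyme | Input: 0.625 nM enzyme | Also added: Fluorogenic phosphatase substrate OMFP at 400 µM final | Compound dosing: One test concentration per compound, 20 µM, with 3% DMSO overall | Schedule: 50 min enzyme reaction at room temperature, protected from light | Signal: Fluorescence intensity | Benchmarks: no-enzyme and uninhibited controls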
Scp-1 conf = confirmation of human Scp-1 phosphatase inhibitors | shares compounds with Scp-1 inhibitor | recombinant SCP-1 catalytic domain, phosphate release, malachite green absorbance | inhibition, % at 20 µM | actives 61% (n = 2,500) | AID 540281;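 further: plate controls were DMSO with enzyme for no effect and buffer wells lacking enzyme for full effect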
Scp-1 MG ctr = interferes with malachite green readout, flagging false Scp-1 hits | 2,500 tested, under 10 active | shares compounds with Scp-1 inhibitor | apparent inhibition (interference), % at 20 µM | Colorimetric interference counterscreen, malachite green absorbance 630 nm;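 further: compounds added after enzyme reaction finished so only phosphate colour detection is probed; plate controls were DMSO wells with completed Scp-1 reaction for no effect and substrate wells lacking enzyme for full effect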
Scp1 DSF = Scp-1 (human) binding by thermal shift | Recombinant SCP1, Sypro Orange thermal shift Tm | actives 25% (n = 1,500) | shares compounds with Scp-1 inhibitor | AID 540329 | thermal shift relative to vanadate control, % at 40 µM;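 active means substances whose mean melting-temperature shift, as a percentage of the reference inhibitor's shift, reaches about 5.3%, limit read from the data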;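 further: 0% = Tm of DMSO wells and 100% = Tm with sodium orthovanadate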
* hit, by the source's call; nt = no result shown. An excerpt weighted towards active compounds, which were near 1.9% of everything screened.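 How the source made its calls, unless noted: active means inhibition of at least 30% at 20 µM; inactive means the rest.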

SMILES | STEP inh | PP1 inh | Scp-1 inhibitor | PP5 primary | LMPTP inh | Scp-1 conf | Scp-1 MG ctr | Scp1 DSF
O=C(Cc1ccc(S(=O)(=O)N2CCOCC2)s1)Nc1ccc2c(c1)CCC2 | -2 | -2 | 0 | 9 | 1 | nt | nt | nt
O=C1NC(=S)SC1=Cc1ccccc1Br | -1 | nt | -5 | nt | 2 | nt | nt | nt
Cc1cccc(NC(=O)C2CCCN2S(=O)(=O)c2ccc3c(c2)n(C)c(=O)c(=O)n3C)c1 (stereo not drawn) | 0 | -3 | -2 | 1 | 1 | 0 | -4 | nt
COc1ccc(S(=O)(=O)N2CCN(C(=O)c3ccc([N+](=O)[O-])o3)CC2)cc1 | 6 | -6 | 51* | 5 | 1 | 42* | -15 | 4
O=C(CSc1nnc(-c2ccc(S(=O)(=O)N3CCCC3)cc2)o1)NCc1ccco1 | -2 | -6 | 62* | 4 | 1 | 43* | -17 | -6
S=C(c1ccccc1)N1CCN(C(=S)c2ccccc2)CC1 | 3 | -3 | -7 | -1 | -1 | nt | nt | nt
C1=CC2=NC34CCCCC3CC3=C(CCCC3)N4C2=CC1=NC1CCCCC1 (stereo not drawn) | 3 | 2 | 68* | -1 | 10 | -6 | -5 | nt
Cc1c(F)cccc1NC(=O)CCCCCC1NC(=O)NC1C (stereo not drawn) | -5 | -2 | -1 | 2 | -1 | 0 | -7 | nt
NC(=O)COC(=O)c1ccc(S(=O)(=O)NCc2ccco2)cc1 | 6 | 3 | 63* | -1 | 1 | 69* | -1 | 0
CCOc1ccc(/C=N/Nc2cc(N3CCOCC3)ncn2)c(O)c1 | 0 | nt | nt | nt | -1 | nt | nt | nt
Cc1ccnc(NS(=O)(=O)c2ccc(NC(=O)Cc3cccs3)cc2)n1 | 1 | 5 | 60* | 3 | 14 | 73* | -5 | 6.8*
CC1(C)COCN1S(=O)(=O)c1ccc(C(=O)Nc2nnc(-c3ccc(Cl)s3)o2)cc1 | nt | 12 | -5 | 2 | nt | nt | nt | nt
O=C(O)c1cc(S(=O)(=O)N2CCN(S(=O)(=O)c3ccc4ccccc4c3)CC2)ccc1Br | 8 | nt | 59* | nt | 1 | 63* | -16 | 8.7*
CCN1/C(=C\C(=S)Nc2ccccc2)Sc2ccccc21 | -2 | -6 | -3 | -1 | 1 | nt | nt | nt
COc1ccc2c(Cl)c(C(=O)N/N=C3\CCCC(=O)C3)sc2c1 | -6 | -2 | -7 | -1 | 0 | nt | nt | nt
CCCc1ccc(C(=O)NC(=O)c2ccccc2O)cc1 | 48* | -2 | 67* | -1 | 37 | 89* | -15 | -9
Cc1[nH]c2ccccc2c1N=Nc1cc(C(=O)O)cc(C(=O)O)c1 | 4 | 1 | 52* | 2 | 1 | -7 | -19 | nt
CS(=O)(=O)Nc1ccc(C2=NN(C(=O)c3ccccc3)C(c3cccs3)C2)cc1 (stereo not drawn) | -2 | 4 | -10 | 1 | 2 | nt | nt | nt
Cc1cccc(OCC(=O)Nc2ccncc2)c1C | -3 | 0 | 53* | 1 | -2 | -21 | -16 | nt
Cc1ccc(-c2csc(C3=C(O)CN(NC(=O)c4ccco4)C3=N)n2)cc1 | 12 | -2 | 51* | -1 | 41 | 35* | -2 | -12
O=C(OCc1cc(=O)n2c(n1)sc1ccccc12)c1ccc(O)cc1O | 3 | 6 | 78* | -2 | 13 | 60* | -12 | 0
COc1ccc(NC(=O)c2ccc(N(C)S(C)(=O)=O)cc2)cc1OC | 0 | 0 | -3 | 1 | -1 | nt | nt | nt
C/C(=N\Nc1nncc2ccccc12)c1ccc(C(C)(C)C)cc1 | 1 | 1 | 57* | 3 | 4 | -7 | -5 | nt
CC1=CCC(C(=O)O)C(C(=O)Nc2ccc(-c3nc4ccc(C)cc4s3)cc2)C1 (stereo not drawn) | 2 | 9 | 50* | 3 | 1 | 65* | -5 | 4
Cc1ccc(-n2ncc3c2CC(C)(C)CC3NC(=O)c2ccccn2)cc1 (stereo not drawn) | 3 | 2 | -8 | 1 | 2 | nt | nt | nt
SMILES | STEP inh | PP1 inh | Scp-1 inhibitor | PP5 primary | LMPTP inh | Scp-1 conf | Scp-1 MG ctr | Scp1 DSF
NN1C(=O)/C(=C2/Sc3ccccc3N2CCCS(=O)(=O)O)SC1=S | 29 | 4 | 84* | 2 | 0 | 73* | 2 | -11
COc1cc2nc(SCc3ccc(C(F)(F)F)cc3)n(Cc3cccs3)c(=N)c2cc1OC | 2 | -2 | 5 | 3 | 3 | nt | nt | nt
Cc1nc(N2CCOCC2)nc(N2CCC(C)CC2)c1[N+](=O)[O-] | -1 | -4 | -5 | 2 | 1 | nt | nt | nt
CCOc1ccccc1N1CCN(S(=O)(=O)c2ccc3c4c(cccc24)C(=O)N3)CC1 | 6 | 3 | 61* | 3 | 8 | 50* | -8 | 5
COc1ccc(OC)c(NC(=O)COC(=O)c2cc3c(s2)CCC3)c1 | 16 | 9 | 79* | 3 | 32 | 53* | -27 | 4
Cc1nnc(SCC(=O)NC(=O)NC(C)(C)C)n1N | 2 | 11 | -3 | -8 | -2 | nt | nt | nt
Cc1ccc(S(=O)(=O)C(C#N)c2nc3ccccc3nc2N2CC(C)OC(C)C2)cc1C (stereo not drawn) | -2 | 2 | 79* | 6 | 0 | -13 | -19 | nt
Cc1nn(CCc2nn[nH]n2)c2nc(-c3ccccc3)cc(C(F)(F)F)c12 | -3 | 5 | 64* | 3 | 0 | 71* | -4 | -11
Cc1ccc2nc(Cl)c(/C=N/NC(=O)c3ccccc3O)cc2c1 | 2 | -2 | 72* | 0 | 3 | 21 | -5 | nt
CCOc1nc(Nc2ccc(OC)cc2)nc(OCC)n1 | 12 | 3 | 67* | 2 | 0 | 30 | -17 | nt
CSc1nnc(-c2cccn(Cc3ccccc3)c2=O)o1 | -2 | 2 | 1 | 3 | -1 | nt | nt | nt
c1ccc(CSc2ccc3nnc(-c4ccccn4)n3n2)cc1 | 3 | 8 | -12 | 0 | -1 | nt | nt | nt
Fc1ccc(C2=Nc3cccc4cccc(c34)N2)cc1 | 13 | -4 | -2 | 5 | -1 | nt | nt | nt
CCn1ccnc1CN(C)Cc1nc(-c2ccc(C(=O)OC)cc2)no1 | 0 | 1 | -11 | 2 | -1 | nt | nt | nt
O=C(Nc1nc(-c2ccccn2)cs1)C1CC1 | 1 | 9 | 0 | 2 | 0 | nt | nt | nt
